# Molecular target: T1, PfKASIII (Plasmodium falciparum, UniProt O77078)
# Experiment: PfKASIII inhibitor screen
# Type: biochemical
# Details: not given
SMILES,IC50 [µM],PfKASIII inhibition (in words)
COc1ncnc(NS(=O)(=O)c2ccc(N)cc2)c1OC [Compound 2c],> 1000,failed to inhibit PfKASIII at the highest concentration tested
C/C=C/CCCCCCCC(=O)NS(=O)(=O)c1ccc(N)cc1 [Compound 2e],> 1000,failed to inhibit PfKASIII at the highest concentration tested
Nc1ccc(S(=O)(=O)c2cc(O)c3ccccc3c2O)c(Cl)c1 [Compound 3c],,the most potent compound within the class of sulfonyls
CCCCS(=O)(=O)CCOC(=O)c1ccc([N+](=O)[O-])cc1 [Compound 3r],,potent inhibitors of PfKASIII

# Test system: J774 murine monocyte-like macrophage line (subclone G8)
# Experiment: Toxicity assay
# Type: cell-based
# Details: not given
row,SMILES,toxicity against the mammalian cell line (in words)
1,c1ccc(SSc2ccccc2)cc1 [Compound 1d],little toxicity
2,O=S(=O)(Nc1cccc(Cl)c1)c1ccccc1 [Compound 2b],significant toxicity
3,Cc1ccc(S(=O)(=O)c2cc(O)c3ccccc3c2O)cc1 [Compound 3a],little toxicity
4,NC1CCC(S(=O)(=O)c2cc(O)c3ccccc3c2O)CC1 (stereo not drawn) [Compound 3b],little toxicity
5,CC(C)c1ccc(S(=O)(=O)c2ccc(C(C)C)cc2)cc1 [Compound 3g],significant toxicity
6,Cc1ccc(S/C=C/S(=O)(=O)Cc2ccccc2)cc1 [Compound 3n],significant toxicity
7,CCCCS(=O)(=O)CCOC(=O)c1ccc([N+](=O)[O-])cc1 [Compound 3r],significant toxicity

# Test system: P. falciparum parasites
# Experiment: In vitro malaria growth inhibition assay, strain not specified or both strains
# Type: cell-based, Plasmodium falciparum
# Details: drug resistant and sensitive parasites
# Summary of the method: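 P. falciparum D6 (chloroquine-sensitive, Sierra Leone I) and W2 (chloroquine-resistant, Indochina I) clones were cultured under 90% N2/5% O2/5% CO2 with 10% human serum and 6% haematocrit A+ red cells. Cultures at 3% parasitaemia with ≥70% rings were put on predosed plates for 24 h. [3H]-hypoxanthine was then added for 18 h, and cells were harvested and counted. IC50 was taken from a four-parameter nonlinear regression.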
row,SMILES,antimalarial activity / parasite growth inhibition (in words)
1,COc1ncnc(NS(=O)(=O)c2ccc(N)cc2)c1OC [Compound 2c],robust antimalarial activity
2,O=[N+]([O-])c1c(Cl)sc(Cl)c1S(=O)(=O)Nc1ccc(C(F)(F)F)cc1 [Compound 2g],modest activity
3,CCCCS(=O)(=O)CCOC(=O)c1ccc([N+](=O)[O-])cc1 [Compound 3r],fail to inhibit parasite growth

# Molecular target: T1, PfKASIII
# Experiment: not given
# Details: read-out: PfKASIII IC50; cited from earlier work
row,SMILES,IC50 [µM]
1,C=C/C(C)=C/[C@@]1(C)SC(=O)C(C)=C1O [Thiolactomycin],> 330

# Test system: bacterial KAS enzymes
# Experiment: not given
# Details: cited from earlier work
row,SMILES,"in vivo IC50, bacterial KAS enzymes [µM]"
1,C=C/C(C)=C/[C@@]1(C)SC(=O)C(C)=C1O [Thiolactomycin],75

# — publication PMC2810129 (Journal of medicinal chemistry, 2009)
